Compound activity from PubChem.
TCR-CD3 inh: inhibitors of human TCR-CD3 interaction, primary screen, biochemical, fluorescence, TAMRA-labeled TCR probe; T-cell receptor (TCR); inhibition, % at 9.4 µM; 360,000 compounds, 0.37% hits; in the data active means inhibition above about 19%;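 further: recombinant mutant TCR 2C K166C tagged with TAMRA read by polarization; 0% = receptor in buffer alone and 100% = receptor with positive control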
SIAE inh: human SIAE inhibitors, primary screen, biochemical, fluorescence polarization, FP-Rh probe, 1536-well HTS; Sialate O-acetylesterase (Homo sapiens), Q9HAT2; SIAE FP-Rh probe binding; 370,000 compounds, 0.69% hits; inhibition, % at 9.66 µM;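 active means inhibition above a cutoff: mean of compounds within the control limits plus 3 SD of those, cut at about 17% in these data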;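 further: 0% = plate median of compound wells and 100% = probe without SIAE protein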
HTRA1 inh: HTRA1 serine protease inhibitors, primary screen, biochemical, fluorescence polarization, HTS; recombinant HTRA1, FP-rhodamine activity-based probe; inhibition, % at 5.96 µM; 340,000 compounds, 0.5% hits; in the data active means inhibition above about 36%;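 further: 0% = enzyme with DMSO and 100% = wells lacking enzyme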
Tn6 DDE FP: inhibitors of Tn6 peptide binding to fibrin DD(E), primary screen, biochemical, fluorescence polarization, human fibrin, Tn6 probe; Fibrinogen beta chain (Homo sapiens), P02675; Fibrin DD(E) TRITC-Tn6 fluorescence polarization displacement; inhibition, % at 8.3 µM; 370,000 compounds, 0.21% hits; AID 720509, 2013;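 active means inhibition above a per-campaign cutoff: mean of compounds within control limits plus 3 SD, cut at about 15% in these data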;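 further: 0% = median of all compound wells on the plate and 100% = blocking peptide control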
Target sequence (P02675 whole entry, looked up): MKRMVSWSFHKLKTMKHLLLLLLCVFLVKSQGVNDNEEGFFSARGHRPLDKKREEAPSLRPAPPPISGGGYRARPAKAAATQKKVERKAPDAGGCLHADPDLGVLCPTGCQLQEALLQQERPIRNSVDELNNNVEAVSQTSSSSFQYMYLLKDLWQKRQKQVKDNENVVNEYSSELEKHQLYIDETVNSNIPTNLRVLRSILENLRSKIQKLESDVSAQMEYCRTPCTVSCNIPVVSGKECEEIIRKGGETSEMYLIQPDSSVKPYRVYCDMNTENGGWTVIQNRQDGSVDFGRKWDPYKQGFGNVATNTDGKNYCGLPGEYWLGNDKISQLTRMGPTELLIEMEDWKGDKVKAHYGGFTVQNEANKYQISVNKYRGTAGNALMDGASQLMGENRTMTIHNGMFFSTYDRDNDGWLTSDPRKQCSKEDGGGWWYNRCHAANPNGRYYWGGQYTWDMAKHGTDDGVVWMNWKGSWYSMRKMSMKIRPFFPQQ
mABHD4 FP: ABHD4 inhibitors, primary screen, biochemical, fluorescence polarization, mouse; AID 720543, 2013; (Lyso)-N-acylphosphatidylethanolamine lipase (Mus musculus), Q8VD66; 370,000 compounds, 0.54% hits; purified mABHD4, FP-Rh probe fluorescence polarization; inhibition, % at 8.92 µM;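 active means inhibition exceeding the mean over every tested compound plus 3 SD, cut at about 30% in these data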;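 further: 0% = plate median of compound wells and 100% = S159A mutant with DMSO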
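Assay system: Wild-type mouse ABHD4 protein | Medium: HEPES pH 7.0 buffer, 150 mM NaCl, 0.01% Pluronic F-127 | Incubation: Enzyme–compound pre-incubation 45 min, then probe 60 min, both 25 °C | Technique: Fluorescence polarization with parallel and perpendicular emission, 525/598 nm | Evaluation: % inhibition of FP-Rh probe binding versus controls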
Tn7 DDE FP: inhibitors of Tn7 peptide binding to fibrin DD(E), primary screen, biochemical, fluorescence polarization, human fibrin, Tn7 probe; inhibition, % at 8.3 µM; 370,000 compounds, 0.13% hits; FP displacement of FITC-Tn7 peptide from fibrin DD(E); 0% = median of compound wells per plate;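 active means inhibition above the mean of compounds falling within the control limits plus 3 SD of them, cut at about 14% in these data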;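 further: 0% = plate median of compound wells and 100% = 10 µM Aha-Tn7 peptide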
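assay system = human clot-derived fibrin DD(E) complex | quantity = Fibrin-DD(E) at 2 µM final | timing = 10 min preincubation, 3 h with tracer, room temperature | signal = fluorescence polarization | measure = percent inhibition | benchmarks = high control wells with 10 µM unlabelled Aha-Tn7 peptide (full inhibition) | replicates = singlicate testing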
SIAE inh conf: human SIAE inhibitors, retest, confirmation, biochemical, fluorescence polarization, FP-Rh probe, triplicate; SIAE FP-Rh activity-based probe; AID 1117263, 2014; shares compounds with SIAE inh; 2,300 compounds, 13% hits; inhibition, % at 9.66 µM;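 active means mean inhibition of the replicates above the hit cutoff set in the primary screen, cut at about 17% in these data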;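 further: 0% = SIAE with DMSO and probe and 100% = probe without SIAE; inhibitors lower polarization as more probe stays unbound to SIAE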
* = called active by the depositor; . = no result shown. A selection: hits, their analogues and other compounds. The true share with any hit is near 1.8%.

SMILES | TCR-CD3 inh | SIAE inh | HTRA1 inh | Tn6 DDE FP | mABHD4 FP | Tn7 DDE FP | SIAE inh conf
COc1ccc(/C=N/Nc2nc(-c3ccc(Cl)cc3)cc(C(F)(F)F)n2)cc1OC | -2 | 20* | -12 | -3 | -14 | -6 | 0
O=C1OC(Nc2ncccn2)c2ccccc21 (stereo not drawn) | 6 | -1 | 2 | 0 | -3 | -2 | .
O=C(N[C@@H](Cc1cccnc1)C(=O)N1CCC[C@H]1C(=O)NC1CCCC1)c1cccs1 | 0 | 1 | . | 2 | -11 | 2 | .
C/C(=N/Nc1ccnc2cc(Cl)ccc12)c1ccc(O)cc1 | 2 | 37* | 4 | -4 | 29 | -1 | 15
Clc1ccc(-c2nnc3n2N=C(c2ccc(-c4ccccc4)cc2)CS3)c(Cl)c1 | . | -4 | . | 0 | -1 | 0 | .
CCN1CCN(S(=O)(=O)c2ccc(Cl)c(C(=O)Nc3ccccc3N3CCCCC3)c2)CC1 | 0 | 17* | -15 | 1 | 11 | -1 | -2
COc1ccc(NC(=O)c2ccccc2NS(=O)(=O)c2ccc(C)cc2)c([N+](=O)[O-])c1 | -9 | 0 | -9 | 1 | 1 | -5 | .
CCOc1ccc(Oc2c(Cl)cnn(Cc3cccc4ccccc34)c2=O)cc1 | . | 2 | . | 3 | -2 | 2 | .
COc1ccc(C=NNc2nc3ccccc3s2)cc1 | 5 | 9 | 2 | -3 | 9 | -2 | .
Clc1ccc2nc3c4ccccc4cnn3c2c1 | 4 | -6 | -6 | 5 | -6 | 2 | .
O=C(NNc1ccccc1C(F)(F)F)c1sccc1Br | 7 | 25* | -6 | 0 | -1 | -2 | -3
O=[N+]([O-])c1cc2c(ccc3occc32)o1 | -1 | 5 | . | -1 | 4 | -4 | .
COc1ccc(NC(=O)Nc2nc(C(N)C3CCCCC3)cs2)cc1 (stereo not drawn) | -1 | 5 | . | -11 | -2 | -5 | .
O=C(N[C@H](Cc1ccccc1)C(=O)N1CCN(C(=O)N2CCCCC2)CC1)[C@H]1O[C@@H](n2ccc(=O)[nH]c2=O)[C@H](O)[C@@H]1O | 10 | -1 | . | 9 | 7 | -5 | .
O=C(CN1CCN(c2ccc(O)cc2)CC1)Nc1cc(S(=O)(=O)N2CCCCC2)ccc1Cl | 1 | 21* | 4 | 1 | 17 | -2 | 2
O=C(Nc1cccnc1)c1ccc2nc(-c3ccccc3)c(-c3ccccc3)nc2c1 | -5 | -9 | -35 | -4 | -14 | 7 | .
COc1cc(C2C3=C(CCCC3=O)Nc3[nH]n(-c4ccccc4)c(=O)c32)ccc1O (stereo not drawn) | 2 | 2 | -1 | 3 | 5 | 0 | .
CN(CCOC(=O)c1cc2ccccc2o1)C1CN(Cc2cn(Cc3ccc([N+](=O)[O-])cc3)nn2)S(=O)(=O)C1 (stereo not drawn) | . | -6 | . | 1 | -3 | -2 | .
Clc1ccc(/C=N/Nc2ncnc3ccccc23)cc1Cl | 3 | 27* | 2 | -1 | -2 | -4 | -23
COc1cccc(C2C3=C(CCCC3=O)Nc3[nH]n(-c4ccccc4)c(=O)c32)c1 (stereo not drawn) | 8 | 19* | 6 | -2 | -4 | 4 | 1
O=C(CCNC(=O)c1ccco1)Nc1ccc(OC(F)F)c(Cl)c1 | 6 | 41* | -8 | -4 | -4 | 3 | 0
CCC(=O)N1CCc2cc(Br)c(S(=O)(=O)N3CCC(C(=O)NCCCOC(C)C)CC3)cc21 | . | -9 | . | 6 | 0 | -4 | .
Oc1ccc(Br)cc1C=Nc1ccc(Cl)cc1 | 14 | 6 | -1 | -5 | -2 | -5 | .
O=C(NCCc1csc(-c2cccnc2)n1)c1ccc(Br)o1 | 6 | 18* | -3 | -4 | -2 | -2 | -1
C[C@H]1CN(S(=O)(=O)C(C)(C)C)[C@H](CCO)/C1=C\CCO | -4 | -1 | . | 4 | -4 | 0 | .
SMILES | TCR-CD3 inh | SIAE inh | HTRA1 inh | Tn6 DDE FP | mABHD4 FP | Tn7 DDE FP | SIAE inh conf
COc1cc2ccccc2cc1C(=O)N1CCN(C(C)=O)CC1 | 1 | 22* | 5 | 4 | 0 | -5 | 2
O=C(NC(=S)Nc1ccc(S(=O)(=O)Nc2nccs2)cc1)C1CC1 | -5 | 2 | 7 | -4 | -3 | -1 | .
NC(N)=NS(=O)(=O)c1ccc(NC(=S)NC(=O)/C=C/c2ccco2)cc1 | 3 | -7 | 0 | 5 | 14 | 2 | .
CN1/C(=C\C=O)C(C)(C)c2ccccc21 | 2 | -16 | 0 | -2 | -16 | 4 | .
CN(C)S(=O)(=O)c1cccc(C(=O)NC2CCSc3ccccc32)c1 (stereo not drawn) | 3 | 25* | 1 | -2 | 4 | 2 | -4
CCNC(=S)Nc1cc(C(=O)N2CCCC2)ccc1N1CCCC1 | 2 | 23* | 0 | -3 | 1 | -4 | 1
CCC(=O)N1CCC(C)(C(=O)Nc2ccc(OC)c(OC)c2)C1 (stereo not drawn) | -3 | 18* | . | 1 | 7 | 0 | 4
O=S(=O)(NCc1ccco1)c1ccccc1Br | 4 | 20* | -2 | -1 | -5 | -7 | -1
CCOc1ccc(C=NNc2ccc(S(=O)(=O)Nc3ccccc3C(=O)O)cc2[N+](=O)[O-])cc1OC | . | . | 15 | . | . | . | .
CC(C)(C)c1ccc(C(=O)N2CCC(C(=O)NCc3ccco3)CC2)cc1 | -11 | 17* | 3 | -2 | -3 | -1 | 1
CCNC(=S)NNC(=O)c1cc(-c2cccc(OC)c2)nc2ccccc12 | 3 | 22* | 1 | 4 | 11 | 1 | 1
O=C(N/N=C\c1ccc(O)c([N+](=O)[O-])c1)C1COc2ccccc2O1 (stereo not drawn) | -2 | 12 | 5 | -2 | 2 | -4 | .
Cc1nn(-c2cccc(C(F)(F)F)c2)c(Cl)c1/C=N/Nc1cccc(C(=O)O)c1 | 1 | 26* | -8 | -1 | 7 | 1 | 13
CN(CCCCCCCCC(=O)/C=N/O)Cc1ccccc1 | 0 | 22* | 5 | -1 | 4 | 0 | 9
CCN(C[C@H]1[C@@H](c2ccc(C3=CCCC3)cc2)[C@H](CO)N1c1nc(C)c(C)s1)S(=O)(=O)c1ccccc1[N+](=O)[O-] | . | 4 | . | -3 | 9 | 0 | .
CC1CCN(c2ccccc2NC(=O)c2ccc(N3CCOCC3)c([N+](=O)[O-])c2)CC1 | 1 | -3 | -4 | 4 | 5 | 1 | .
O=C(c1ccc2c3n(nc2c1)-c1ccccc1CO3)N1CCCCC1 | 1 | 17* | -8 | 0 | 12 | 7 | -2
